Measurements as given in ChEMBL document CHEMBL1144767, “Characterization of chemical libraries for luciferase inhibitory activity” (J Med Chem, 2008).
Calls of active or inactive are those of the source. The calls are words filed in the database; no cut-off is given here.

Legend:
[1] = target: T1, Luciferin 4-monooxygenase (Photinus pyralis, UniProt P08659); experiment: Inhibition of Photinus pyralis luciferase by PK-Light assay
[2] = target: Luciferin 4-monooxygenase (Photinus pyralis) (UniProt P08659); experiment: Inhibition of […] luciferase at 100 uM
Procedure, shortened: (§1)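 Light attenuation in two-chamber quartz cuvette at room temperature. One half holds the reaction, the other holds compound in the same buffer. Firefly reaction: 100 µM ATP and D-luciferin, 100 nM enzyme, 5 nm slit. Renilla reaction: 50 µM coelenterazine, 100 nM enzyme, 10 nm slit. Emission scanned 400–700 nm in 2 nm steps, 0.1 s integration. Compounds 2-fold diluted from 100 µM.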

[3] = target: T1, Luciferin 4-monooxygenase; experiment: Inhibition of Photinus pyralis luciferase by Easy lite assay
Procedure, shortened: (§2)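 Detection by 2 µL of EasyLite or Kinase-Glo reagent (Kinase-Glo containing P. pennsylvanica luciferase). 1536-well luminescence. 16 two-fold concentrations, duplicate wells, repeated on two or three days.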

[4] = target: T1, Luciferin 4-monooxygenase; experiment: Inhibition of Photinus pyralis luciferase by BrightGlo reporter gene assay
Procedure, shortened: (§3)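 5 nM purified P. pyralis luciferase in SteadyGlo or BrightGlo reporter-gene reagent; no extra ATP or D-luciferin added. 1536-well luminescence. Curves from 16 two-fold concentrations in duplicate, repeated on two or three separate days.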

[5] = Inhibition of Renilla reniformis luciferase
[6] = target: T1, Luciferin 4-monooxygenase; experiment: Inhibition of Photinus pyralis luciferase by Steady-Glo reporter gene assay; procedure, shortened: as §3
[7] = target: T2, Luciferin 4-monooxygenase (Photuris pensylvanica, UniProt Q27757); experiment: Inhibition of luciferase Photuris pennsylvanica by Promega Kinase-Glo assay; procedure, shortened: as §2
T2 sequence (Q27757 whole entry): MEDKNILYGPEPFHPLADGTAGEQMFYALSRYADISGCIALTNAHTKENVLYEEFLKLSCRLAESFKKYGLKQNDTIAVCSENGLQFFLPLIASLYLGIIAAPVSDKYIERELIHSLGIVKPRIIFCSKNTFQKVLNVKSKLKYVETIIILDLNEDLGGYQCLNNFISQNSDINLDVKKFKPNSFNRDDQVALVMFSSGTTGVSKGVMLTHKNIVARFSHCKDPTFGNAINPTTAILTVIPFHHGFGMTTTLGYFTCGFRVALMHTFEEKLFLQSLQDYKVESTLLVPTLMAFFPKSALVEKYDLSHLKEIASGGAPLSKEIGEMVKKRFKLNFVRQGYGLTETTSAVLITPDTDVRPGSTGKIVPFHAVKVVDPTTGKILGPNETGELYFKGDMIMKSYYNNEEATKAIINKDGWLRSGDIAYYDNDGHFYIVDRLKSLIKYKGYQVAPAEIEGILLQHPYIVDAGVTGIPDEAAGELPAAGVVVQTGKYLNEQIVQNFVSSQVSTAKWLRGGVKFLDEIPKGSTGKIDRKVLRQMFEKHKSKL

[8] = target: T1, Luciferin 4-monooxygenase; experiment: Inhibition of Photinus pyralis luciferase
[9] = target: Luciferin 4-monooxygenase (Photinus pyralis) (UniProt P08659); experiment: Inhibition of […] luciferase at 20 uM assessed as quenching of luminescence; design: scale not given: the % may be the effect or the level left; procedure, shortened: as §1
Renilla reniformis = experiment: Inhibition of Renilla reniformis luciferase at 20 uM assessed as quenching of luminescence; design: scale not given: the % may be the effect or the level left; procedure, shortened: as §1

T1 sequence (P08659 whole entry): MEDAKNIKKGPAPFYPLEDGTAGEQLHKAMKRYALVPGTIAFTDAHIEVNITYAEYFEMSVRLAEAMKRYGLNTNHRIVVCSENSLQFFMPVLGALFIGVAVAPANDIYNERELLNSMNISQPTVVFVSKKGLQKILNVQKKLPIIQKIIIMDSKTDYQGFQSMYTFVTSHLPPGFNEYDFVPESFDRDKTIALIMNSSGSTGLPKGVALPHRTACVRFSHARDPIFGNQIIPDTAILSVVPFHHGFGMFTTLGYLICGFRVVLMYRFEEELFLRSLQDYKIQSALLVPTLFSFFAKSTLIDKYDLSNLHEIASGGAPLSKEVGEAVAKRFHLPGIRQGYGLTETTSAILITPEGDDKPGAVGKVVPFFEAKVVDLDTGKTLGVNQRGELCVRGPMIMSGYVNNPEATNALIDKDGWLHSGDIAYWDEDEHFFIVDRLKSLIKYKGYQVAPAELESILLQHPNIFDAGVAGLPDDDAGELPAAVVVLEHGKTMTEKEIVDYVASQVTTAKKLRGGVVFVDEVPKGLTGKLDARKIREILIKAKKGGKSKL
Luciferin 4-monooxygenase (Photinus pyralis), sequence (P08659 whole entry): as above

Row | IC50 [1] [µM] | Activity [2] | IC50 [3] [µM] | IC50 [4] [µM] | IC50 [5] [µM] | IC50 [6] [µM] | IC50 [7] [µM] | IC50 [8] [µM] | Activity [9] [%] | Activity (Renilla reniformis) [%] | Structure (SMILES)
1 | 1.7 | inactive | 1.26 | 2 | 36 | 1.6 | 1.8 | 4.5 | – | – | Cc1ccc(O)c(/N=N/c2ccccc2)n1
2 | 6.9 | – | 7.6 | 17 | 10 | 22 | 20 | 1.7 | 50 | 50 | Cc1cc(-c2ccc(/N=N/c3ccc4c(S(=O)(=O)O)cc(S(=O)(=O)O)c(N)c4c3O)c(C)c2)ccc1/N=N/c1ccc2c(S(=O)(=O)O)cc(S(=O)(=O)O)c(N)c2c1O [EVANS BLUE]
